Reference: ChEMBL document CHEMBL2384906, “Biological activity, design, synthesis and structure activity relationship of some novel derivatives of curcumin containing sulfonamides” (Eur J Med Chem, 2013)
In brackets after ≈: the same amount, converted by molar mass. Activity calls are given as the source filed them. The rule behind the calls is not given here.

Experiments:
Salmonella typhi [1] = assay: Antimicrobial activity against Salmonella typhi ATCC 23564 assessed as diameter of inhibition zone at 20 uM after 24 hrs by Kirby -Baur disc diffusion method; assay type: functional; settings: Salmonella enterica subsp. enterica serovar Typhi
Pseudomonas aeruginosa [2] = assay: Antimicrobial activity against Pseudomonas aeruginosa ATCC 15499 after 24 hrs by broth micro serial dilution method; assay type: functional
Outline: (§1)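 This was broth microdilution in autoclaved Mueller-Hinton broth. 150 µL of compound per well was serially diluted […], and 50 µL of test organism was added. Plates were incubated 24 h at 37 °C and optical density was read.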

HCT-116 = assay: Cytotoxicity against human HCT116 cells after 24 hrs by MTT assay; assay type: functional, cell-based
Outline: (§2)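 The MTT assay seeded 5 × 10⁴ cells per well and grew them 24 h in RPMI 1640 with compound at 2.5–200 µM. Medium without cells was the blank and adriamycin the positive control. MTT was added for 4 h at 37 °C, formazan was solubilised, and absorbance was read at 570 nm. IC50 is the concentration that cuts viability 50% against untreated cells.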

Aspergillus flavus [3] = assay: Antifungal activity against Aspergillus flavus MTCC 1021 assessed as zone of inhibition at 80 uM after 48 hrs by disc diffusion method; assay type: functional
Outline: (§3)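 Spores from 4-day potato dextrose agar cultures, suspended in sterile water at 1.5 × 10⁵ CFU/mL. 0.2 mL was spread on potato dextrose agar. 5 mm filter-paper discs soaked with test compound were laid on the lawn. Incubation was 48 h at 28 °C, then the inhibition zone was measured in mm. Fluconazole was the positive control and acetone the negative control.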

Trichoderma viride [4] = assay: Antifungal activity against Trichoderma viride MTCC 1107 after 48 hrs; assay type: functional; settings: MTCC 1107, 48 h
Salmonella typhi [5] = assay: Antimicrobial activity against Salmonella typhi ATCC 23564 assessed as diameter of inhibition zone at 80 uM after 24 hrs by Kirby -Baur disc diffusion method; assay type: functional, Salmonella enterica subsp. enterica serovar Typhi
Curvularia lunata [6] = assay: Antifungal activity against Curvularia lunata MTCC 581 assessed as zone of inhibition at 80 uM after 48 hrs by disc diffusion method; assay type: functional; settings: MTCC 581, 48 h, read-out: IZ; outline: as §3
HepG2 = assay: Cytotoxicity against human HepG2 cells after 24 hrs by MTT assay; assay type: functional, cell-based; outline: as §2
Pseudomonas aeruginosa [7] = assay: Antimicrobial activity against Pseudomonas aeruginosa ATCC 15499 assessed as diameter of inhibition zone at 80 uM after 24 hrs by Kirby -Baur disc diffusion method; assay type: functional
Outline: (§4)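 Kirby-Bauer disc diffusion was used. Acetone stocks (160 µM) were serially doubled down to 80, 40 and 20 µM. 4 µL of each went onto 5 mm sterile paper discs, which were dried 30 min at 50 °C. Inoculum was 1.5 × 10⁸ CFU/mL diluted to 3 × 10² CFU/mL, and 50 µL was spread on Mueller-Hinton agar. After 24 h at 37 °C the inhibition-zone diameter was measured. Ciprofloxacin served as positive control.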

Curvularia lunata [8] = assay: Antifungal activity against Curvularia lunata MTCC 581 assessed as zone of inhibition at 20 uM after 48 hrs by disc diffusion method; assay type: functional; outline: as §3
Trichoderma viride [9] = assay: Antifungal activity against Trichoderma viride MTCC 1107 assessed as zone of inhibition at 20 uM after 48 hrs by disc diffusion method; assay type: functional; outline: as §3
Staphylococcus aureus [10] = assay: Antimicrobial activity against Staphylococcus aureus ATCC 11632 assessed as diameter of inhibition zone at 80 uM after 24 hrs by Kirby -Baur disc diffusion method; assay type: functional; outline: as §4
Bacillus cereus [11] = assay: Antimicrobial activity against Bacillus cereus MTCC 7350 assessed as diameter of inhibition zone at 80 uM after 24 hrs by Kirby -Baur disc diffusion method; assay type: functional; outline: as §4
Trichoderma viride [12] = assay: Antifungal activity against Trichoderma viride MTCC 1107 assessed as zone of inhibition at 40 uM after 48 hrs by disc diffusion method; assay type: functional; outline: as §3
Curvularia lunata [13] = assay: Antifungal activity against Curvularia lunata MTCC 581 after 48 hrs; assay type: functional; settings: MTCC 581, 48 h
Trichoderma viride [14] = assay: Antifungal activity against Trichoderma viride MTCC 1107 assessed as zone of inhibition at 80 uM after 48 hrs by disc diffusion method; assay type: functional; settings: MTCC 1107, 48 h, read-out: IZ; outline: as §3
Aspergillus flavus [15] = assay: Antifungal activity against Aspergillus flavus MTCC 1021 after 48 hrs; assay type: functional
QG-56 = assay: Cytotoxicity against human QG56 cells after 24 hrs by MTT assay; assay type: functional, cell-based; outline: as §2
Mus musculus = assay: Antiinflammatory activity in mouse assessed as inhibition of carrageenan-induced increase in paw volume at 200 mg/kg administered 1 hr prior to carrageenan challenge measured after 3 hrs relative to control; assay type: functional
Outline: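 Mice were fasted 2 h and placed in groups of five. Controls received saline i.p. Phenylbutazone was given at 100 mg/kg i.p., curcumin at 200 mg/kg i.p., and derivatives at 200 mg/kg. After 1 h, 0.1 mL of 1% carrageenan in saline was injected subplantar into the right hind paw. Paw volume was followed by plethysmometer for 3 h, and % inhibition was calculated as (Vc − Vt)/Vc × 100.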

Bacillus cereus [16] = assay: Antimicrobial activity against Bacillus cereus MTCC 7350 after 24 hrs by broth micro serial dilution method; assay type: functional; outline: as §1
Aspergillus niger [17] = assay: Antifungal activity against Aspergillus niger MTCC 1108 assessed as zone of inhibition at 80 uM after 48 hrs by disc diffusion method; assay type: functional; outline: as §3
Escherichia coli [18] = assay: Antimicrobial activity against Escherichia coli ATCC 35218 after 24 hrs by broth micro serial dilution method; assay type: functional; outline: as §1
Salmonella typhi [19] = assay: Antimicrobial activity against Salmonella typhi ATCC 23564 assessed as diameter of inhibition zone at 40 uM after 24 hrs by Kirby -Baur disc diffusion method; assay type: functional; settings: Salmonella enterica subsp. enterica serovar Typhi
Salmonella typhi [20] = assay: Antimicrobial activity against Salmonella typhi ATCC 23564 after 24 hrs by broth micro serial dilution method; assay type: functional, Salmonella enterica subsp. enterica serovar Typhi
Curvularia lunata [21] = assay: Antifungal activity against Curvularia lunata MTCC 581 assessed as zone of inhibition at 40 uM after 48 hrs by disc diffusion method; assay type: functional; outline: as §3
Staphylococcus aureus [22] = assay: Antimicrobial activity against Staphylococcus aureus ATCC 11632 after 24 hrs by broth micro serial dilution method; assay type: functional; outline: as §1
HeLa = assay: Cytotoxicity against human HeLa cells after 24 hrs by MTT assay; assay type: functional, cell-based; outline: as §2
Escherichia coli [23] = assay: Antimicrobial activity against Escherichia coli ATCC 35218 assessed as diameter of inhibition zone at 80 uM after 24 hrs by Kirby -Baur disc diffusion method; assay type: functional; outline: as §4
Aspergillus niger [24] = assay: Antifungal activity against Aspergillus niger MTCC 1108 after 48 hrs; assay type: functional
[25] = Salmonella enterica subsp. enterica serovar Typhi

Row | Structure (SMILES) | MIC (Pseudomonas aeruginosa [2]) | IC50 (HCT-116) | inhibition zone (IZ) (Aspergillus flavus [3]) | MIC (Trichoderma viride [4]) | zone of inhibition at 80 µM (Curvularia lunata [6]) | IC50 (HepG2) | diameter of the inhibition zone (DIZ) (Pseudomonas aeruginosa [7]) | inhibition zone (IZ) (Curvularia lunata [8]) | inhibition zone (IZ) (Trichoderma viride [9]) | diameter of the inhibition zone (DIZ) (Staphylococcus aureus [10]) | diameter of the inhibition zone (DIZ) (Bacillus cereus [11]) | MIC (Curvularia lunata [13]) | zone of inhibition at 80 µM (Trichoderma viride [14]) | MIC (Aspergillus flavus [15]) | IC50 (QG-56) | inhibition in vivo at 200 mg/kg (Mus musculus) | MIC (Bacillus cereus [16]) | inhibition zone (IZ) (Aspergillus niger [17]) | MIC (Escherichia coli [18]) | MIC (Staphylococcus aureus [22]) | further results
1 | COc1cc(/C=C/c2noc(/C=C/c3ccc(O)c(OC)c3)c2/N=N/c2ccc(S(N)(=O)=O)cc2)ccc1O | inactive | Not Active | inactive | > 80 µM | 9 mm | Not Active | inactive | inactive | inactive | inactive | inactive | > 80 µM | 11 mm | inactive | Not Active | 24.1% | inactive | inactive | inactive | inactive | diameter of the inhibition zone (DIZ) (Salmonella typhi [1]): inactive; zone of inhibition at 80 µM (Salmonella typhi [5]; Salmonella enterica, ATCC 23564, 24 h, read-out: DIZ): 11 mm; inhibition zone (IZ) (Trichoderma viride [12]): inactive; diameter of the inhibition zone (DIZ) (Salmonella typhi [19]): inactive; MIC (Salmonella typhi [20]; Salmonella enterica, ATCC 23564, 24 h): > 80 µM; inhibition zone (IZ) (Curvularia lunata [21]): inactive; IC50 (HeLa): Not Active; diameter of the inhibition zone (DIZ) (Escherichia coli [23]): inactive; MIC (Aspergillus niger [24]): inactive
2 | COc1cc(/C=C/c2nn(-c3ccccc3)c(/C=C/c3ccc(O)c(OC)c3)c2/N=N/c2ccc(S(N)(=O)=O)cc2)ccc1O | inactive | Not Active | inactive | 80 µM (≈ 49.9 µg/mL) | 11 mm | Not Active | inactive | inactive | inactive | inactive | inactive | > 80 µM | 11 mm | inactive | > 100 µM | 22.5% | inactive | inactive | inactive | inactive | diameter of the inhibition zone (DIZ) (Salmonella typhi [5]; [25]): inactive; zone of inhibition at 40 µM (Trichoderma viride [12]; MTCC 1107, 48 h, read-out: IZ): 10 mm; MIC (Salmonella typhi [20]; [25]): inactive; zone of inhibition at 40 µM (Curvularia lunata [21]; MTCC 581, 48 h, read-out: IZ): 10 mm; IC50 (HeLa): > 100 µM; diameter of the inhibition zone (DIZ) (Escherichia coli [23]): inactive; MIC (Aspergillus niger [24]): inactive
